High-throughput results as filed in PubChem BioAssay.
KCNK9 inh: human KCNK9 channel inhibition; AID 488922; 310,000 tested, 1.2% active; Q9NPC2; B-score at 10 µM; HEK293 KCNK9, FluxOR thallium flux fluorescence; hits give low values;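 active means ratio B-score over 3 SD below the library mean, with starting fluorescence within 5 SD of its mean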;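 further: negative B-score means less thallium flux so channel inhibition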
KCNK3 inh: human KCNK3 channel inhibition, primary screen | CHO-KCNK3 thallium flux, FluxOR fluorescence; hits give low values | B-score at 10 µM | 340,000 tested, 0.84% active;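 active means B-score under library mean minus 4 SD, starting fluorescence ratio at most library mean plus 5 SD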;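 further: more negative B-score means stronger inhibition of thallium flux through KCNK3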
Target sequence (O14649 whole entry, looked up): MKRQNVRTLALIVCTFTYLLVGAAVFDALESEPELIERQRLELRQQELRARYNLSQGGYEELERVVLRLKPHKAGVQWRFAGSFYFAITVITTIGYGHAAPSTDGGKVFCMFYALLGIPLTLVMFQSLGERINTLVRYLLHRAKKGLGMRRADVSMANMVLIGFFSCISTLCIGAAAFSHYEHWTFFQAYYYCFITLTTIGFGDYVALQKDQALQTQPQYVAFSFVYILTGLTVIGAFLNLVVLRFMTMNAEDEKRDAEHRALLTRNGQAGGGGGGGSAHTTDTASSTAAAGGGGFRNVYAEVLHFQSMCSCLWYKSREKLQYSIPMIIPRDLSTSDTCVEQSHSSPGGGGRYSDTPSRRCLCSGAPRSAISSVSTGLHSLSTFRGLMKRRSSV
KCNQ1 act: potentiators or activators of human KCNQ1 potassium channel. P51787. CHO-K1 KCNQ1, thallium flux FluxOR fluorescence; hits give high values. B-score at 10 µM. 310,000 tested, 0.35% active;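 active means fluorescence ratio B-score, a plate-corrected score, at least three library SD, with initial intensity B-score within 5 SD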
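Doses: Single concentration per compound, DMSO matched to controls | Test system: KCNQ1-transfected CHO-K1 cells | Timing: 90 min dye loading and 20 min compound exposure, both at room temperature | Measured by: Kinetic FluxOR thallium fluorescence, 10-s 1-Hz baseline, 110-s post-stimulus read | Medium: Assay buffer with matched DMSO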
Kir21 block: blocks the mouse Kir2.1 inward-rectifier potassium channel. B-score at 10 µM. HEK293-Kir2.1, FluxOR thallium flux fluorescence; hits give low values. P35561. AID 1672. 310,000 tested, 0.85% active;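 active means fluorescence ratio B-score at or below minus 3 SD of library scores, with starting-brightness B-score within 2 SD, cut at about -4.2 in these data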;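 further: channel flux triggered by added potassium and thallium sulfate stimulus; B-score of peak minus minimum fluorescence over baseline after thallium stimulus; more negative B-score means stronger Kir2.1 block with less thallium influx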
hERG protect: hERG (human) protection from proarrhythmic block; CHO-hERG, FluxOR thallium flux, dofetilide IC70 present; activation (rescue from dofetilide block), less the hit threshold, % at 10 µM; 310,000 tested, 0.51% active;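 active means activation above the mean of controls blocked by dofetilide plus 5 SD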;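 further: thallium influx through hERG after potassium depolarization seen as dye fluorescence rise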
KCNQ1 block: inhibitors of human KCNQ1 potassium channel | P51787 | CHO-K1 KCNQ1, FluxOR thallium flux fluorescence; hits give high values | B-score at 10 µM | 310,000 tested, 1.3% active;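 active means compounds whose thallium flux B-score, printed positive for inhibition, exceeds three library SD while starting fluorescence stays within three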;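 further: channel opened by potassium depolarization with thallium stimulus after 20 min compound exposure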
* hit, by the source's call. Compounds with a hit are over-represented: about 3.7% of the library has one in this group of screens.

How did COc1ccc(C(=O)C2CCCN(Cc3ccon3)C2)c(OC)c1 (stereo unspecified) do in these assays?
KCNK9 inh: inactive; KCNK3 inh: inactive; KCNQ1 act: inactive; Kir21 block: -1.3; hERG protect: -4; KCNQ1 block: inactive

How did CCOc1cccc(C2NCc3ccccc3-n3cccc32)c1O (stereo unspecified) do in these assays?
KCNK9 inh: inactive; KCNK3 inh: inactive; KCNQ1 act: inactive; Kir21 block: -0.34; hERG protect: -5; KCNQ1 block: inactive

Results for O=c1c(C=NCCN2CCNCC2)c(O)n(C2CCCCC2)c(=O)n1C1CCCCC1 ?
KCNK9 inh: inactive; KCNK3 inh: inactive; KCNQ1 act: 11*; Kir21 block: -2.9; hERG protect: -10; KCNQ1 block: inactive

What do the screens show for `CC(NCc1ccccc1Cl)C(O)c1ccccc1` (stereo unspecified)?
KCNK9 inh: inactive; KCNK3 inh: inactive; KCNQ1 act: inactive; Kir21 block: -5.7*; hERG protect: -6; KCNQ1 block: inactive

How did O=C1NC(=O)N(c2ccc3c(c2)OCO3)C(=O)/C1=C\c1ccc(N2CCCCC2)o1 do in these assays?
KCNK9 inh: inactive; KCNK3 inh: inactive; KCNQ1 act: inactive; Kir21 block: -2; hERG protect: -14; KCNQ1 block: 9*

What do the screens show for `C/C1=C\[C@@H](C)C/C=C/[C@H]2[C@@H]3O[C@]3(C)[C@@H](C)[C@H]3[C@H](Cc4c[nH]c5ccccc45)NC(=O)[C@]32C(=O)/C=C/C(=O)[C@@H]1O`?
KCNK9 inh: inactive; KCNK3 inh: inactive; KCNQ1 act: 22*; Kir21 block: -2.1; hERG protect: -1; KCNQ1 block: inactive

How did N#CC1=C(N)Oc2cc(O)ccc2C1c1ccc2c(c1)OCO2 (stereo unspecified) do in these assays?
KCNK9 inh: -7.5*; KCNK3 inh: inactive; KCNQ1 act: inactive; Kir21 block: 0.19; hERG protect: -11; KCNQ1 block: inactive

How did CC12CC(=O)C3C(CCC4CC(=O)C=CC43C)C1CCC2=O (stereo unspecified) do in these assays?
KCNK3 inh: inactive

What do the screens show for `O=C(c1ccc(F)cc1)C(Cc1ccccc1)N1CCCCC1` (stereo unspecified)?
KCNK9 inh: inactive; KCNK3 inh: inactive; KCNQ1 act: inactive; Kir21 block: 0.51; hERG protect: -6; KCNQ1 block: inactive

What do the screens show for `C[n+]1c(-c2ccccc2)cc(-c2ccc(Cl)cc2)cc1-c1ccccc1`?
KCNK9 inh: inactive; KCNK3 inh: inactive; KCNQ1 act: inactive; Kir21 block: -3.2; hERG protect: -23; KCNQ1 block: inactive

Results for O=c1[nH]c(=S)[nH]c(O)c1N=Nc1ccc(S(=O)(=O)N2CCc3ccccc32)cc1 ?
KCNK9 inh: inactive; KCNK3 inh: inactive; KCNQ1 act: inactive; Kir21 block: -0.12; hERG protect: 13*; KCNQ1 block: inactive

How did COc1ccc(N2C(=O)/C(=C/c3ccc(N(C)C)o3)C(=O)NC2=S)cc1 do in these assays?
KCNK9 inh: inactive; KCNK3 inh: inactive; KCNQ1 act: inactive; Kir21 block: -1.6; hERG protect: -19; KCNQ1 block: inactive

What do the screens show for `CCCCn1c(=O)c(C(=O)NCCc2ccccc2)c(O)c2ccccc21`?
KCNK9 inh: inactive; KCNK3 inh: inactive; KCNQ1 act: inactive; Kir21 block: 0.08; hERG protect: -6; KCNQ1 block: 7*

Results for Cc1cc(Cl)ccc1C(=O)C1CCCN(Cc2ccon2)C1 (stereo unspecified) ?
KCNK9 inh: inactive; KCNK3 inh: inactive; KCNQ1 act: inactive; Kir21 block: -2.3; hERG protect: -19; KCNQ1 block: inactive

How did N#CC(C#N)=NNc1ccc(-n2ccc(C(F)(F)F)n2)cc1 do in these assays?
KCNK9 inh: inactive; KCNK3 inh: inactive; KCNQ1 act: inactive; Kir21 block: -6*; hERG protect: -36; KCNQ1 block: 7*

Results for Cc1[nH]n(-c2ccccc2)c(=O)c1C(c1ccc([N+](=O)[O-])cc1)c1c(C)[nH]n(-c2ccccc2)c1=O ?
KCNK9 inh: inactive; KCNK3 inh: inactive; KCNQ1 act: inactive; Kir21 block: 0.2; hERG protect: -8; KCNQ1 block: 7*

Results for COc1ccc(-n2c(-c3ccccc3[N+](=O)[O-])nc3ccccc3c2=O)cc1 ?
KCNK9 inh: inactive; KCNK3 inh: inactive; KCNQ1 act: inactive; Kir21 block: 0.05; hERG protect: -8; KCNQ1 block: inactive
